Consider 48 sequences from the EternaBench riboswitch data.

For this series, the system named is MS2 coat protein. The series is described as follows: apparent Kd, MS2 coat protein; higher = weaker binding; RNA-MaP array; FMN 200 µM where present. In a few lines: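 Designs on Illumina sequencing-chip clusters, transcribed by stalled E. coli RNA polymerase, were exposed to SNAP-549-labelled MS2 coat protein in doubling steps from 0.7 or 1.5 nM up to 3 µM, without and then with constant ligand. The buffer held 100 mM Tris-HCl pH 7.5, 80 mM KCl, 4 mM MgCl2, BSA, DTT, yeast tRNA and Tween-20. Apparent Kd values are medians of filtered per-cluster binding-curve fits to green signal normalised to red-channel RNA signal and control-cluster median Fmax.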

[1] abbreviates: designed as: OFF switch for flavin mononucleotide, no ligand.
Setting [2] is: ligand present: flavin mononucleotide, designed as: OFF switch for flavin mononucleotide.
The mark [3] stands for this setting: designed as: ON switch for flavin mononucleotide, no ligand.
Where [4] appears, read: ligand present: flavin mononucleotide, designed as: ON switch for flavin mononucleotide.

Consider “GAUCGCCGUGUCAGGAUAUCUUGUGUACCCACGUUAGAGAAGGGACAUGAGGAUCACCCAUGUACCCUGGCUUU”, for which the apparent Kd (as a rule, the concentration giving half-maximal binding under the conditions of the assay) reads like this: under setting [1], 20.6 nM; under setting [2], 20.5 nM.
As to “AAAAAACAUGAGGAUCACCCAUGUCGAAAGACGUGAGGAUAUGUACAGACUUCGGUCUGUACAGAAGGCAUGUCAA”, the “apparent Kd” value under setting [3] was found to be 94 nM and the “apparent Kd” value under setting [4] is 20.2 nM.
Regarding “GGGUGACAUGAGGAUCACCCAUGUCAGGAUAUUGAGCUUGAGCUGAAAAGUUCGAGUUCGAGAAGGGACUGCCC”, the “apparent Kd” value runs as follows: under setting [1], 52 nM; under setting [2], 229 nM.
Taken in the same sequence, the figures for “UAUAUAUAGUAAGGAUAUGUAUAUAUUUAAUAAACAGAAGGUACUGACAUGAGGAUCACCCAUGUUUUAGUGUGGGCAUGUAGA” were 74.1 nM and 110 nM.
In the same order, the values of “CGCUAAGAGAACUAUUAGAGAAGACAUGAGGAUCACCCAUGUAGAAGGACAACGGAAUAAACGUUGUAGGAUAUACACUUAGCG” are 22.6 nM and 17 nM.
In the same order, the values of “AAAACGUCAGGAUAUACAGAAGAGAUCACAAAAAAAAAAAAACAUGAGGAUCACCCAUGUAGAAGGGACAAAAA” are 138 nM and 188 nM.
Turning to “GGGCCCGGUGUGAGGAUAUGCCCGGGUAAAUUUGGGCAGAAGGCACAUGAGGAUCACCCAUGUAAGCCGGGCCC”, the “apparent Kd” value by setting is: under setting [1], 13.9 nM; under setting [2], 13.8 nM.
Turning to “UUAUUCUAUAUAGGAUAUUGAUGUAAUUUAUUUCAAGAAGGAUAUACAUGAGGAUCACCCAUGUUGGAUAGGGUUAGUUUGUUU”, the “apparent Kd” value was 81.1 nM under setting [3] and 91.1 nM under setting [4].
Take “UUGCCUCGGAACAUGAGGAUCACCCAUGUGCUGCGGGCAACGUAGGAUAUGAUGGUACGCUACCAUCAGAAGGAUGAUGGUACC”: the “apparent Kd” value is, setting by setting: under setting [3], 4.98 nM; under setting [4], 5.29 nM.
In the case of “GAUCGACAUGAGGAUCACCCAUGUCAGGAUAUCGUCACUGGAGCUUCGGCUCCAGUGACGAGAAGGGACAUAAU”, the “apparent Kd” value is, setting by setting: under setting [1], 31.9 nM; under setting [2], 44.6 nM.
“UCAUGCAUAGCGAUAUGAUCGAGAGAUCAUGUCGCUAAAUUUAGAAGGACAUGAGGAUCACCCAUGUAGGAUAUGGGAGCAUGU”: the “apparent Kd” value was 535 nM under setting [3] and 63.2 nM under setting [4].
Consider “AGAAACUAGGAGAAGGACAUAUGAUUAAGACGAAACAUGAGGAUCACCCAUGUAGGAUAUCCUAGUUUCAGGAUCGUGAGAUCA”, for which the “apparent Kd” value is, setting by setting: under setting [1], 7.58 nM; under setting [2], 15.3 nM.
Taken in the same sequence, the figures for “ACGGCAAUCGAAGGAUAUGGUUACAUGAGGAUCACCCAUGUCUAGGGUCUAAUUAGGUAUAAUUACCAGAAGGUCGAAGGCCUA” were 93.7 nM and 122 nM.
As for “CAAGGUACCCAAGGAUAUCCUCACAUGAGGAUCACCCAUGUGUCAGCAAAAGGAGAAGGUGGGUGAAGCUGUCUGCACGCCAAG”, the “apparent Kd” value reads like this: under setting [3], 53.3 nM; under setting [4], 4.53 nM.
As to “UUUCCGCGAGGAUAUGCGGGUUGUGCUUUUCAUUUCUUAUAACAUGAGGAUCACCCAUGUAGAAGGUGCUUCUU”, the “apparent Kd” value was 151 nM under setting [1] and 144 nM under setting [2].
In the same order, the values of “UGGACUGGGCAGAAGGGACAUGAGGAUCACCCAUGUCUUGGGCUACUUCAGUCAGGAUAUGCCCAUUGAAUAUCCGUGCAACAA” are 15.4 nM and 76.9 nM.
Take “UGAUAGGACAGAGGAUAUACGUAUAAAUAUCCUUACAUGAGGAUCACCCAUGUAGAAGGCUGUCCUAUCUAAGUCGGAAACGAC”: the “apparent Kd” value amounted to 5.96 nM under setting [1] and 10.3 nM under setting [2].
Taken in the same sequence, the figures for “GCCUUGUCAGGAUAUCCGCGCGGGUGGCGCAUGCACUGCGUGGAGAAGGGACAUGAGGAUCACCCAUGUGCGUA” were 89.2 nM and 317 nM.
Regarding “ACAACUAAGCAGAAGGCAGUCAUAGCAUUCGUCAUGUAGACAUGAGGAUCACCCAUGUAUAGUGCUGAGGAUAUGCUUGGUUAG”, the “apparent Kd” value came out at 11.3 nM under setting [1] and 9.47 nM under setting [2].
On to “GUAGCAUAGACAGGAUAUUCAUAUAAUAAAUAAACAUGAGGAUCACCCAUGUGGCGAAAGCCUUGGGAGAAGGGUCAAUGCUAC”, for which the “apparent Kd” value reads like this: under setting [3], 1070 nM; under setting [4], 82.1 nM.
In the same order, the values of “UGUUAUUAGACAGGAUAUUGAAUGUUAAGUAUUAACAUGAGGAUCACCCAUGUAUUUGAUUGGUACAAGAAGGGUCAUGUUCCU” are 431 nM and 649 nM.
Consider “AUCAGCUCGUCAGGAUAUACGUCACUGCGUCAGCAGUGUGGUAAGAUUACAUGAGGAUCACCCAUGUAGAAGGGACGAGCUGAU”, for which the “apparent Kd” value was determined as 6.38 nM under setting [1] and 8.59 nM under setting [2].
In the same order, the values of “CAGAGGAUGUAAGGAUAUCGUCAGGAUAACUGACGAGAAGGUACAUGAGGAUCACCCAUGUAUAUGAAAGAUAAUAAACCUCUG” are 13.5 nM and 18.8 nM.
As to “AUCCUGCGAGGAUAUACAUAGUGACGUCUGUUUGGUCUUAAACAUGAGGAUCACCCAUGUAGAAGGUGCGUCAC”, the “apparent Kd” value runs as follows: under setting [1], 15.8 nM; under setting [2], 19.5 nM.
For “UCUCUGCGAGGAUAUACGUUUGCGCGCUUUCGUUUGCGCGUACAUGAGGAUCACCCAUGUAGAAGGCGCGUUUC”, the “apparent Kd” value turned out to be 13.2 nM under setting [1] and 14.1 nM under setting [2].
Regarding “AAGAAACAUGAGGAUCACCCAUGUCGAGAGAGACGAGGAUAUCUGAAUCGAUUAGAUUACGGAGAAGGCGUGAAAA”, the “apparent Kd” value reads like this: under setting [3], 29.4 nM; under setting [4], 23.4 nM.
With “UACAUGAGGAUCACCCAUGUUUUGUCGUGUAUGGUAUUUAUCUAGGAUAUCAAUAUAUUUAUUUAUGAGAAGGAGAAUAUUAAU”, the “apparent Kd” value was 38 nM under setting [1] and 33.6 nM under setting [2].
Taken in the same sequence, the figures for “GCACUGGAUGUAGGAUAUCAGGACGAUAAGUCCUGAGAAGGACAUGAGGAUCACCCAUGUACCUCAAACCAGUGCUAUAAUAUA” were 15.1 nM and 30 nM.
In the same order, the values of “GUUUUUUUUCAUGUACAUGAGGAACAUGAGGAUCACCCAUGUAGAAGGAAUUUUUUUAAGUUUAGUUAGGAUAUACAUAUAUUG” are 54.2 nM and 33.9 nM.
Taken in the same sequence, the figures for “GGAUGACAAAGUCAUCCUAUUCGAACAUGAGGAUCACCCAUGUAGGAUAUGCUACUCAAAGAGUAGCAGAAGGACAUGUGCUUU” were 37.6 nM and 165 nM.
Regarding “UAUAUAUAGUAAGGAUAUGUAAUUAUUUUAUGAACAGAAGGUACUGACAUGAGGAUCACCCAUGUUUUAGUGUGGGCAUGUAGA”, the “apparent Kd” value by setting is: under setting [1], 82.9 nM; under setting [2], 119 nM.
In the same order, the values of “AAGAUGCGGGUAGGAUAUGGAGAGAAAGAAAGACCAGAAGGAUUGGUCACACAACAUGAGGAUCACCCAUGUGUGUGUUGCGAA” are 14.1 nM and 11.9 nM.
For the sequence “GGGUACAUCGGAGGAUAUCAUGUAAAUACAUGAGGAUCACCCAUGUCGAUGGAGACAUCGGAGAUUGAGAAGGCAGAUGUACCG”, the “apparent Kd” value reads like this: under setting [3], 333 nM; under setting [4], 18.1 nM.
Turning to “UGCCAGGAGGAGAAGGGAGCACAUGAGGAUCACCCAUGUGGUCCGGGCUGCUCAGGAUAUCCUAACUGUACGCAUUACUACGAA”, the “apparent Kd” value by setting is: under setting [1], 119 nM; under setting [2], 23.2 nM.
Taken in the same sequence, the figures for “CCCUGUGGAGGAUAUUGCAAAGGUGACAUGAGGAUCACCCAUGUUGGACGUUAAGCACUGCAAGAAGGCCGGUUGA” were 50 nM and 24.5 nM.
For the sequence “CCGGAAACGGGUAGCCUGACAUGAGGAUCACCCAUGUAAUCCGAGGAUAUGGAUCCUAAUUGGAUCCAGAAGGUGGCAGGCUAC”, the “apparent Kd” value under setting [3] was found to be 463 nM and the “apparent Kd” value under setting [4] turned out to be 127 nM.
As for “AAUCCACAUGAGGAUCACCCAUGUCAGGAUAUGAACGGUCUGGCACCGUGGGUUCCUGUUGACCGUCAGAAGGGACAAGGGCCC”, the “apparent Kd” value under setting [1] is 5.69 nM and the “apparent Kd” value under setting [2] was 7.72 nM.
Turning to “GGACAUGAGGAUCACCCAUGUUCUCCAGAAGGCCGUACAUUUAAAAGUGGAUGGAUUAGUGUUGCGGAGGAUAUGGAGGUGCAA”, the “apparent Kd” value by setting is: under setting [3], 77.1 nM; under setting [4], 16.7 nM.
In the case of “UGGUACAUCAUAGGAUAUCGUGUGUAAACAUGAGGAUCACCCAUGUCAUCCGAGAGUAUAUCGACCGAGAAGGGUGAUGUACCU”, the “apparent Kd” value was 24.1 nM under setting [3] and 33.3 nM under setting [4].
Turning to “AAAAUCUAUUGAGGAUAUUCAUACACUACGUACGGAGAAGGCAAACAAUCAUGAGGACAUGAGGAUCACCCAUGUUGUGACCAU”, the “apparent Kd” value amounted to 17.6 nM under setting [3] and 10.6 nM under setting [4].
Turning to “AACGGUGGGUAGGAUAUCCGGUUCUAGUUGCCAGGAGAAGGGCCCACAUGAGGAUCACCCAUGUGGGUGGGCUC”, the “apparent Kd” value was found to be 47.7 nM under setting [1] and 26.1 nM under setting [2].
Taken in the same sequence, the figures for “GAAUACCUAGGAUAUACAUGAGGAUCACCCAUGUUAAUAUUUGCAUAUUCAUCCUCUGGUAGAAGGAGGAAACU” were 16.1 nM and 14.6 nM.
For the sequence “GGGUACAUCGGAGGAUAUCAUGUAAAUACAUGAGGAUCACCCAUGUCGAUGGAGACUUCGGAGAUUGAGAAGGCCGAUGUACCG”, the “apparent Kd” value is, setting by setting: under setting [3], 434 nM; under setting [4], 27.8 nM.
As for “GCACAUGAGGAUCACCCAUGUGGUCCAGAAGGCCAGAGGAUCUGCUUUUAGCAGGUCCCUCAAAUGGAGGAUAUGGAGGGUUCU”, the “apparent Kd” value stood at 261 nM under setting [3] and 44.7 nM under setting [4].
On to “UUGCUCGUGUGAGGAUAUGCCGCCGUUUCGGCUGCAGAAGGUACUAUAAUACAUGAGGAUCACCCAUGUCUCUGUUGUUUCGUG”, for which the “apparent Kd” value is, setting by setting: under setting [3], 27.6 nM; under setting [4], 27.1 nM.
In the same order, the values of “AGGUCAACCACAGGAUAUGGCUAGCAUAGCUAGCCAGAAGGGUGGUCAUAUCCAUGUAAAUACAUGAGGAUCACCCAUGUAUCC” are 209 nM and 79.8 nM.
In the same order, the values of “AUAUGGAAUACAGGAUAUGUAAGUUUUAAGUGUAUUGGUUAUUACUUAACAACAGAAGGGUAUUACAUGAGGAUCACCCAUGUA” are 12.8 nM and 10 nM.
In the case of “AGGAAGUAAAGAGACAUGAGGAUCACCCAUGUGACUGCAUCACAGGAUAUGUCGAGCGAAGCACAACAGAAGGGUGAUCAGGGC”, the “apparent Kd” value under setting [3] came to 65.2 nM and the “apparent Kd” value under setting [4] was 120 nM.
